Experimental data from ChEMBL document CHEMBL1148490, “Synthesis, characterization, and preliminary in vivo tests of new poly(ethylene glycol) conjugates of the antitumor agent 10-amino-7-ethylcamptothecin” (J Med Chem, 2004).
“And” between values parts separate entries of the source, which are not always exact repeats. Equal values may be shown once.

Legend:
Rattus norvegicus [1] = experiment: Vdss at a dose of 4 mg/kg in Rat Plasma after iv administration; type: organism-based; set-up: dose 4 mg/kg
Outline: (§1)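 Rats given a single iv dose via the right femoral vein after full recovery from anaesthesia, then a saline flush. Free drug dissolved in DMSO/10 mM H3PO4 (10/1); sodium salt in water. Blood (200 µL) drawn from a left femoral artery cannula at 2, 5, 10, 30 min and 1, 3, 5, 7 h. Plasma diluted in H3PO4 with camptothecin internal standard.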

Rattus norvegicus [2] = experiment: CLtot at a dose of 4 mg/kg in Rat Plasma after iv administration; type: organism-based; set-up: dose 4 mg/kg; outline: as §1
Mus musculus [3] = species: Mus musculus; experiment: Ratio between mean survival days of treated group and control group; type: functional
Outline: (§2)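 Female CDF1 mice inoculated intraperitoneally on day 0 with 1 × 10^6 P388 or P388/ADM (adriamycin-resistant, MDR-expressing) cells per mouse. Intravenous dosing on days 1, 5 and 9; doses listed are total mg/kg. Survival monitored for 40 days, reported as mean ± SD days. T/C% = (mean survival days of treated group / mean survival days of control group) × 100.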

Mus musculus [4] = experiment: Evaluated for survival time of P388/ADM Leukemia implanted female CDF1 Mice at a dose of 25 mg/kg
Mus musculus [5] = experiment: Evaluated for survival time of P388 Leukemia implanted female CDF1 Mice at a dose of 25 mg/kg; type: functional; outline: as §2
[6] = (§3) Area under curve of the compound was determined; type: ADME
Outline: (§4)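 Rats given a single i.v. dose via right femoral vein after recovery from anesthesia, then saline flush. Blood drawn from left femoral artery cannula at 2, 5, 10, 30 min and 1, 3, 5, 7 h. Plasma diluted in 0.146 M H3PO4 with CPT internal standard, then on-line SPE and C18 HPLC with fluorescence detection (ex 390/em 513 nm). LOQ 2 ng/mL. Noncompartmental analysis; AUCinf by trapezoidal rule with extrapolation; n = 1–2 rats.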

[7] = Tmax at a dose of 4 mg/kg in Rat Plasma after iv administration; type: ADME, organism-based; set-up: dose 4 mg/kg, route intravenous; outline: as §1
[8] = Mean residence time at a dose of 4 mg/kg in Rat Plasma after iv administration; type: ADME, organism-based; set-up: dose 4 mg/kg, route intravenous; outline: as §1
[9] = Maximum plasma concentration at a dose of 4 mg/kg in Rat Plasma after iv administration; type: ADME, organism-based; set-up: dose 4 mg/kg, route intravenous; outline: as §1
[10] = (§5) Half life at a dose of 4 mg/kg in Rat Plasma after iv administration; type: ADME, organism-based; set-up: dose 4 mg/kg, route intravenous; outline: as §4
Mus musculus [11] = experiment: Inhibition rate of tumor growth at 50 mg/kg single iv administration against Meth A fibrosarcoma cells in BALB/c Mice; type: functional
Outline: (§6)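 Male BALB/c mice, 7 weeks old (five per group), inoculated s.c. with Meth A cells at 5 × 10^5 cells/mouse on day 0. Single i.v. injection on day 5, doses expressed as free drug equivalent; control group given saline. Tumors weighed on day 21 (mean ± SD); inhibition rate derived from tumor weight relative to control.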

Mus musculus [12] = experiment: Antitumor activity evaluated as tumor weight on day 21 of Meth A Fibrosarcoma in BALB/c mice at a dose of 100 mg/kg administered intravenously on day 5; type: functional; conditions: route intravenous
Outline: (§7)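 Meth A cells, 5 × 10^5/mouse, inoculated subcutaneously on day 0 into 7 week old male BALB/c mice, five per group. A single intravenous injection on day 5; saline for controls. Tumours weighed on day 21. Doses in mg/kg expressed as free drug. Inhibition rate derived from tumour weight relative to the saline control group.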

Mus musculus [13] = experiment: Antitumor activity evaluated as tumor weight on day 21 of Meth A Fibrosarcoma in BALB/c mice at a dose of 50 mg/kg administered intravenously on day 5; type: functional; conditions: route intravenous; outline: as §7
Rattus norvegicus [14] = species: Rattus norvegicus; experiment: as §3; type: ADME, organism-based; conditions: in vivo; outline: as §1
Mus musculus [15] = experiment: Inhibition rate of tumor growth at 100 mg/kg single iv administration against Meth A fibrosarcoma cells in BALB/c Mice; type: functional; outline: as §6
[16] = as §5; type: ADME, organism-based; set-up: dose 4 mg/kg, route intravenous; outline: as §1; remark: listed apart in the source
Mus musculus [17] = experiment: Antitumor activity evaluated as tumor weight on day 21 of Meth A Fibrosarcoma in BALB/c mice at a dose of 25 mg/kg administered intravenously on day 5; type: functional; conditions: route intravenous; outline: as §7
Mus musculus [18] = experiment: (§8) Inhibition rate of tumor growth at 25 mg/kg single iv administration against Meth A fibrosarcoma cells in BALB/c Mice; type: functional; outline: as §7
Mus musculus [19] = experiment: as §8; type: functional; outline: as §6; remark: listed apart in the source
Mus musculus [20] = experiment: Evaluated for survival time of P388/ADM Leukemia implanted female CDF1 Mice at a dose of 50 mg/kg; type: functional; outline: as §2
Mus musculus [21] = experiment: Evaluated for survival time of P388 Leukemia implanted female CDF1 Mice at a dose of 100 mg/kg; type: functional; outline: as §2
Mus musculus [22] = experiment: Ratio between mean survival days of treated group and control group at a dose of 100 mg/kg; type: functional; outline: as §2
Mus musculus [23] = experiment: Evaluated for survival time of P388/ADM Leukemia implanted female CDF1 Mice at a dose of 100 mg/kg; type: functional; outline: as §2
Mus musculus [24] = experiment: Ratio between mean survival days of treated group and control group at a dose of 50 mg/kg; type: functional; outline: as §2
Mus musculus [25] = experiment: Evaluated for survival time of P388 Leukemia implanted female CDF1 Mice at a dose of 50 mg/kg; type: functional; outline: as §2
Mus musculus [26] = experiment: Ratio between mean survival days of treated group and control group at a dose of 25 mg/kg; type: functional; outline: as §2

In the case of CCc1c2c(nc3ccc(N)cc13)-c1cc3c(c(=O)n1C2)COC(=O)[C@]3(O)CC [listing 1 of 2 here], the Vdss (Rattus norvegicus [1]) is reported as 2.65 L/kg and 2.37 L/kg and the CL (mL.min-1.kg-1) (Rattus norvegicus [2]) is reported as 40.3 and 34.5.
For COc1cccc2c1C(=O)c1c(O)c3c(c(O)c1C2=O)C[C@@](O)(C(=O)CO)C[C@@H]3O[C@H]1C[C@H](N)[C@H](O)[C@H](C)O1 [DOXORUBICIN], the T/C (Mus musculus [3]) was 261% and 102%, the Activity (Mus musculus [4]) was 9.8 days and the Activity (Mus musculus [5]) was 20 days.
For CCc1c2c(nc3ccc(N)cc13)-c1cc3c(c(=O)n1C2)COC(=O)[C@]3(O)CC [listing 2 of 2 here], the AUC inf [6] was 2.08 µg/h/mL, the Tmax [7] was 2 min and the MRT inf [8] was 1.09 h. The Cmax [9] was 10500 ng/mL and the half-life [10] was 2.25 h.
CCc1c2c(nc3ccc(N)cc13)-c1cc3c(c(=O)n1C2)COC(=O)[C@]3([O-])CC.[Na+] showed an Inhibition rate (Mus musculus [11]) of 64%, an Antitumor activity (Mus musculus [12]) of 0.88 g and an Antitumor activity (Mus musculus [13]) of 0.88 g. For the same compound, the Tmax [7] was 2 min, the AUC inf (Rattus norvegicus [14]) was 1.71 µg/h/mL and the MRT inf [8] was 1.09 h. For the same compound, the Inhibition rate (Mus musculus [15]) was 69.3%, the half-life [16] was 2.26 h and the Cmax [9] was 10500 ng/mL. For the same compound, the Antitumor activity (Mus musculus [17]) was 0.93 g and the Inhibition rate (Mus musculus [18]) was 62.3%.
For CCc1c2c(nc3ccc(OC(=O)N4CCC(N5CCCCC5)CC4)cc13)-c1cc3c(c(=O)n1C2)COC(=O)[C@]3(O)CC [IRINOTECAN], the Inhibition rate (Mus musculus [11]) was 46.6%, the Antitumor activity (Mus musculus [12]) was 1.16 g and the Antitumor activity (Mus musculus [19]) was 49.5%. It also gave an Antitumor activity (Mus musculus [13]) of 1.31 g, a Survival time (Mus musculus [20]) of 14.7 days and a Survival time (Mus musculus [21]) of 17.5 days. The T/C (Mus musculus [22]) was 228%, the Survival time (Mus musculus [23]) was 15.7 days and the Inhibition rate (Mus musculus [15]) was 52.7%. For the same compound, the T/C (Mus musculus [24]) was 189%, the Survival time (Mus musculus [25]) was 14.5 days and the Antitumor activity (Mus musculus [17]) was 1.24 g. The T/C (Mus musculus [26]) was 172% and 129%.
